Experimental data from ChEMBL document CHEMBL1135672, “QSAR evaluation of the Ch'an Su and related bufadienolides against the colchicine-resistant primary liver carcinoma cell line PLC/PRF/5(1)” (J Med Chem, 2002).
In brackets after ≈: the same amount, converted by molar mass. Blank lines part the entries; values can stand above or below the compound they belong to.

Legend:
Assay type in all cases: functional, Homo sapiens
[1] = Inhibitory activity against colchicine resistant parent primary liver carcinoma (PLC) cell line PLC/PRF/5
In short: (§1)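 PLC/PRF/5 cells were precultured 24 h at 37 °C in 5% CO₂ in 96-well plates, then given colchicine at 0.5 μg/mL. Test compounds were added in dilutions of 10⁻²–10⁻⁶ μg/mL and incubated 72 h at 37 °C in 5% CO₂. Survival was read by MTT. IC50 is the μg/mL giving 50% growth inhibition of the colchicine-resistant cells.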

[2] = Inhibitory activity against the primary liver carcinoma (PLC) cell line PLC/PRF/5
[3] = Inhibitory activity against Colchicine resistant parent primary liver carcinoma (PLC) cell line PLC/PRF/5; in short: as §1

Compound: CC(=O)O[C@H]1CC[C@]2(C)C3CC[C@]4(C)[C@@H](c5ccc(=O)oc5)[C@@H](OC(C)=O)C[C@@]4(O)C3CC[C@@H]2C1 (some centres not stated)
IC50 [1]: 21 µg/mL (≈ 43.2 µM)
IC50 [2]: 7.5 µg/mL (≈ 15.4 µM)

Compound: C[C@]12CCC3C(CC[C@@H]4CC(=O)CC[C@]34C)C1=CC[C@@H]2c1ccc(=O)oc1 (some centres not stated)
IC50 [3]: 7.8 µg/mL (≈ 21.3 µM)
IC50 [2]: 4.9 µg/mL (≈ 13.4 µM)

Compound: CC(=O)O[C@H]1[C@H]2O[C@]23[C@@H]2CC[C@@H]4C[C@H](O)CC[C@]4(C)[C@H]2CC[C@]3(C)[C@H]1c1ccc(=O)oc1
IC50 [1]: 0.9 µg/mL (≈ 2.03 µM)
IC50 [2]: 0.098 µg/mL (≈ 0.221 µM)

Compound: CC(=O)O[C@@H]1C[C@]2(C)[C@@H](c3ccc(=O)oc3)CC[C@]2(O)[C@@H]2CC[C@@H]3CC(=O)CC[C@]3(C)[C@H]21
IC50 [1]: 5.6 µg/mL (≈ 12.7 µM)
IC50 [2]: 0.79 µg/mL (≈ 1.79 µM)

IC50 [1]: 9.5 µg/mL (≈ 22.2 µM)
IC50 [2]: 7.5 µg/mL (≈ 17.5 µM)
Compound: CCOC(=O)C/C=C/C1=CO[C@]23CCC1[C@@]2(C)CC[C@H]1[C@H]3CC[C@@H]2C[C@@H](O)CC[C@@]21C

Compound: CC(=O)O[C@H]1[C@H]2O[C@]23[C@@H]2CC[C@@H]4C[C@@H](OC(=O)/C=C/c5ccccc5)CC[C@]4(C)[C@H]2CC[C@]3(C)[C@H]1c1ccc(=O)oc1
IC50 [1]: 9.8 µg/mL (≈ 17.1 µM)
IC50 [2]: 6.4 µg/mL (≈ 11.2 µM)

Compound: C[C@]12CCC(=O)C[C@H]1CC[C@@H]1[C@@H]2CC[C@]2(C)[C@@H](c3ccc(=O)oc3)CC[C@]12O
IC50 [1]: 0.61 µg/mL (≈ 1.59 µM)
IC50 [2]: 0.0093 µg/mL (≈ 0.0242 µM)

Compound: CC(C)(C)OC(=O)NNC(=O)CCC(=O)O[C@H]1CC[C@@]2(C)[C@H](CC[C@@H]3[C@@H]2CC[C@]2(C)[C@@H](c4ccc(=O)oc4)CC[C@]32O)C1
IC50 [1]: 0.0056 µg/mL (≈ 0.00932 µM)
IC50 [2]: 0.00062 µg/mL (≈ 0.00103 µM)

Compound: CC(=O)O[C@H]1CC[C@@]2(C)[C@H](CC[C@@H]3[C@@H]2CC[C@]2(C)[C@@H](C4=CC(=O)OC4)CC[C@]32O)C1
IC50 [1]: 0.5 µg/mL (≈ 1.2 µM)
IC50 [2]: 0.55 µg/mL (≈ 1.32 µM)

Compound: CC(=O)O[C@H]1CC[C@@]2(C)[C@H](CC[C@@H]3[C@@H]2CC[C@]2(C)[C@@H](c4ccc(=O)oc4)[C@@H](O)[C@H]4O[C@]342)C1
IC50 [1]: 3.4 µg/mL (≈ 7.68 µM)
IC50 [2]: 0.098 µg/mL (≈ 0.221 µM)

Compound: CC(=O)O[C@H]1[C@H]2O[C@]23[C@@H]2CC[C@@H]4CC(=O)CC[C@]4(C)[C@H]2CC[C@]3(C)[C@H]1c1ccc(=O)oc1
IC50 [1]: 0.77 µg/mL (≈ 1.75 µM)
IC50 [2]: 0.056 µg/mL (≈ 0.127 µM)

Compound: COC(=O)CCCCCCC(=O)O[C@H]1CC[C@@]2(C)[C@H](CC[C@@H]3[C@@H]2CC[C@]2(C)[C@@H](c4ccc(=O)oc4)CC[C@]32O)C1
IC50 [1]: 0.094 µg/mL (≈ 0.169 µM)
IC50 [2]: 0.009 µg/mL (≈ 0.0162 µM)

IC50 [1]: 41 µg/mL (≈ 87.1 µM)
IC50 [2]: 6.4 µg/mL (≈ 13.6 µM)
Compound: CCOC(=O)C/C=C/C1=CO[C@]23CCC1[C@@]2(C)CC[C@H]1[C@H]3CC[C@@H]2C[C@@H](OC(C)=O)CC[C@@]21C

Compound: CC(=O)CC1OC2C(C1C=O)[C@@]1(C)CC[C@H]3[C@@H](CC[C@@H]4C[C@@H](O)CC[C@@]43C)[C@]13O[C@H]23 (some centres not stated)
IC50 [1]: > 50 µg/mL
IC50 [2]: 26 µg/mL (≈ 62.4 µM)

Compound: CC(=O)O[C@H]1CC[C@@]2(C)[C@H](CC[C@@H]3[C@@H]2[C@H](O)C[C@]2(C)[C@@H](c4ccc(=O)oc4)CC[C@]32O)C1
IC50 [1]: 0.66 µg/mL (≈ 1.48 µM)
IC50 [2]: 0.06 µg/mL (≈ 0.135 µM)

Compound: C[C@]12CC[C@H](OC(=O)CCCCCCC(=O)O)C[C@H]1CC[C@@H]1[C@@H]2CC[C@]2(C)[C@@H](C3=CC(=O)OC3)CC[C@]12O
IC50 [1]: 8.6 µg/mL (≈ 16.2 µM)
IC50 [2]: 5.2 µg/mL (≈ 9.8 µM)

Compound: C[C@]12CC[C@@H](O)C[C@H]1CC[C@@H]1[C@@H]2CC[C@]2(C)[C@@H](c3ccc(=O)oc3)CC[C@]12O
IC50 [1]: 0.077 µg/mL (≈ 0.199 µM)
IC50 [2]: 0.076 µg/mL (≈ 0.197 µM)

Compound: C[C@]12CC[C@H](OC(=O)CCCCCCC(=O)O)C[C@H]1CC[C@@H]1[C@@H]2CC[C@]2(C)[C@@H](c3ccc(=O)oc3)CC[C@]12O
IC50 [1]: 0.0036 µg/mL (≈ 0.00663 µM)
IC50 [2]: 0.00075 µg/mL (≈ 0.00138 µM)

Compound: CC(=O)O[C@H]1CC[C@@]2(C)[C@H](CC[C@@H]3[C@@H]2CC[C@]2(C)[C@@H](c4ccc(=O)oc4)CC[C@]32O)C1
IC50 [1]: 0.009 µg/mL (≈ 0.021 µM)
IC50 [2]: 0.0002 µg/mL (≈ 0.000467 µM)

Compound: CC(=O)O[C@H]1CC[C@@]2(C)[C@H](CC[C@@H]3[C@@H]2CC[C@]2(C)[C@@H](c4ccc(=O)oc4)[C@@H](OC(C)=O)[C@H]4O[C@]342)C1
IC50 [1]: 0.092 µg/mL (≈ 0.19 µM)
IC50 [2]: 0.04 µg/mL (≈ 0.0825 µM)

IC50 [1]: > 50 µg/mL
IC50 [2]: 8.4 µg/mL (≈ 19.4 µM)
Compound: COC(=O)C/C=C(\C=O)C1[C@@H](O)C(=O)[C@H]2[C@@H]3CC[C@@H]4C[C@@H](O)CC[C@]4(C)[C@H]3CC[C@]12C (some centres not stated)

Compound: C[C@]12CC[C@H](O)C[C@H]1CC[C@H]1[C@H]3C(=O)C[C@H](c4ccc(=O)oc4)[C@@]3(C)CC[C@@H]12
IC50 [1]: 12 µg/mL (≈ 31.2 µM)
IC50 [2]: 0.82 µg/mL (≈ 2.13 µM)

Compound: C[C@]12CC[C@H](O)C=C1CCC1C2CC[C@]2(C)[C@@H](c3ccc(=O)oc3)CC[C@]12O (some centres not stated)
IC50 [1]: 0.00032 µg/mL (≈ 0.000832 µM)
IC50 [2]: 0.00031 µg/mL (≈ 0.000806 µM)

Compound: C[C@]12CCC3C(CC[C@@H]4C[C@@H](O)CC[C@]34C)C1=CC[C@@H]2c1ccc(=O)oc1 (some centres not stated)
IC50 [1]: 0.9 µg/mL (≈ 2.44 µM)
IC50 [2]: 0.83 µg/mL (≈ 2.25 µM)

Compound: C[C@]12CC[C@H](O)C[C@H]1CC[C@@H]1[C@@H]2CC[C@]2(C)[C@@H](c3ccc(=O)oc3)CC[C@]12O [BUFALIN]
IC50 [1]: 0.00028 µg/mL (≈ 0.000724 µM)
IC50 [2]: 0.00028 µg/mL (≈ 0.000724 µM)

Compound: C[C@]12CC[C@H](O)C[C@H]1CC[C@@H]1[C@@H]2CC[C@]2(C)[C@@H](c3ccc(=O)oc3)C[C@H]3O[C@]132 [BUFOGENIN]
IC50 [1]: 0.076 µg/mL (≈ 0.198 µM)
IC50 [2]: 0.077 µg/mL (≈ 0.2 µM)

Compound: CC(=O)O[C@H]1C[C@]2(O)[C@@H]3CC[C@@H]4C[C@@H](O)CC[C@]4(C)[C@H]3CC[C@]2(C)[C@H]1c1ccc(=O)oc1 [BUFOTALIN]
IC50 [1]: 0.0026 µg/mL (≈ 0.00585 µM)
IC50 [2]: 0.00034 µg/mL (≈ 0.000765 µM)

Compound: CC(=O)O[C@H]1[C@H]2O[C@]23[C@@H]2CC[C@@H]4C[C@@H](O)CC[C@]4(C)[C@H]2CC[C@]3(C)[C@H]1c1ccc(=O)oc1 [CINOBUFAGIN]
IC50 [1]: 0.00092 µg/mL (≈ 0.00208 µM)
IC50 [2]: 0.00074 µg/mL (≈ 0.00167 µM)

Compound: CC(=O)O[C@H]1[C@H]2O[C@]23[C@@H]2CC[C@]4(O)C[C@@H](O)CC[C@]4(C)[C@H]2CC[C@]3(C)[C@H]1c1ccc(=O)oc1 [CINOBUFOTALIN]
IC50 [1]: 0.008 µg/mL (≈ 0.0174 µM)
IC50 [2]: 0.001 µg/mL (≈ 0.00218 µM)

Compound: C[C@]12CC[C@H](O)C[C@H]1CC[C@@H]1[C@@H]2CC[C@]2(C)[C@@H](c3ccc(=O)oc3)[C@@H](O)C[C@]12O [DESACETYLBUFOTALIN]
IC50 [1]: 0.008 µg/mL (≈ 0.0199 µM)
IC50 [2]: 0.00078 µg/mL (≈ 0.00194 µM)

Compound: C[C@]12CC[C@H](O)C[C@H]1CC[C@@H]1[C@@H]2CC[C@]2(C)[C@@H](c3ccc(=O)oc3)[C@@H](O)[C@H]3O[C@]132 [DESACETYLCINOBUFAGIN]
IC50 [1]: 4.8 µg/mL (≈ 12 µM)
IC50 [2]: 0.52 µg/mL (≈ 1.3 µM)

Compound: C[C@]12CC[C@H](O)C[C@@]1(O)CC[C@@H]1[C@@H]2CC[C@]2(C)[C@@H](c3ccc(=O)oc3)[C@@H](O)[C@H]3O[C@]132 [DESACETYLCINOBUFOTALIN]
IC50 [1]: 0.64 µg/mL (≈ 1.54 µM)
IC50 [2]: 0.67 µg/mL (≈ 1.61 µM)

Compound: C[C@]12CC[C@H](O)C[C@H]1CC[C@@H]1[C@@H]2CC[C@]2(C)[C@@H](C3=CC(=O)OC3)CC[C@]12O [DIGITOXIGENIN]
IC50 [1]: 0.0092 µg/mL (≈ 0.0246 µM)
IC50 [2]: 0.00087 µg/mL (≈ 0.00232 µM)

Compound: C[C@]12CC[C@H](O)C[C@H]1CC[C@@H]1[C@@H]2[C@H](O)C[C@]2(C)[C@@H](c3ccc(=O)oc3)CC[C@]12O [GAMABUFOTALIN]
IC50 [1]: 0.0008 µg/mL (≈ 0.00199 µM)
IC50 [2]: 0.00023 µg/mL (≈ 0.000571 µM)

Compound: C[C@]12CC[C@H](O)C[C@@]1(O)CC[C@@H]1[C@@H]2CC[C@]2(C)[C@@H](C3=CC(=O)OC3)CC[C@]12O [PERIPLOGENIN]
IC50 [1]: 0.75 µg/mL (≈ 1.92 µM)
IC50 [2]: 0.061 µg/mL (≈ 0.156 µM)

Compound: C[C@]12CC[C@H](O)C[C@@]1(O)CC[C@@H]1[C@@H]2CC[C@]2(C)[C@@H](c3ccc(=O)oc3)CC[C@]12O [TELOCINOBUFAGIN]
IC50 [1]: 0.0026 µg/mL (≈ 0.00646 µM)
IC50 [2]: 0.000345 µg/mL (≈ 0.000857 µM)
